ChEMBL document CHEMBL3407387, “Antioxidant activity and inhibition of α-glucosidase by hydroxyl-functionalized 2-arylbenzo[b]furans” (Eur J Med Chem, 2015)
pIC50, pKi: −log10 of the molar value. Active and inactive are the calls of the source. The rule behind the calls is not given here.

Key:
[1] = Inhibition of Saccharomyces cerevisiae alpha-glucosidase using 4-NPGP substrate assessed as reduction in 4-nitrophenol release pre-incubated for 10 mins before substrate addition by microplate reader based assay
Summary of the method: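 Test compound at 0 to 100 µM premixed with enzyme in 100 mM phosphate buffer, pH 7.0, and held 30 °C for 10 min. Then 12.5 mM 4-NPGP (stock) added and 4-nitrophenol release read at 405 nm. IC50 is the concentration inhibiting 50% of α-glucosidase activity.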

[2] = Antioxidant activity assessed as DPPH radical scavenging activity incubated for 5 mins by microplate spectrophotometry; format: physicochemical
Saccharomyces cerevisiae [3] = experiment: Mixed type inhibition of Saccharomyces cerevisiae alpha-glucosidase using 4-NPGP substrate assessed as reduction in 4-nitrophenol release pre-incubated for 10 mins before substrate addition by Lineweaver-Burk plot analysis
Summary of the method: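 Double-reciprocal (Lineweaver-Burk) analysis of initial velocities, taken as A405 rate/min, across increasing 4-NPGP concentrations. Inhibitor present at 0, 0.25, 0.5 and 1.0 µM. Run in pH 7.0 phosphate buffer at 30 °C to assign inhibition mode.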

Saccharomyces cerevisiae [4] = experiment: Mixed type inhibition of Saccharomyces cerevisiae alpha-glucosidase using 4-NPGP substrate assessed as reduction in 4-nitrophenol release pre-incubated for 10 mins before substrate addition by Dixon plot analysis
[5] = Mixed type inhibition of Saccharomyces cerevisiae alpha-glucosidase using 4-NPGP substrate assessed as equilibrium constant for binding to enzyme by measuring reduction in 4-nitrophenol release pre-incubated for 10 mins before substrate addition by Dixon plot analysis
[6] = Mixed type inhibition of Saccharomyces cerevisiae alpha-glucosidase using 4-NPGP substrate assessed as equilibrium constant for binding to enzyme-4-NPGP complex by measuring reduction in 4-nitrophenol release pre-incubated for 10 mins before substrate addition by Dixon plot analysis
[7] = Inhibition of Saccharomyces cerevisiae alpha-glucosidase
Summary of the method: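 Compound (0 to 100 µM) premixed with 100 mM phosphate buffer pH 7.0, 30 °C for 10 min; 12.5 mM 4-nitrophenyl glucopyranoside substrate then added; 4-nitrophenol release read at 405 nm; resveratrol and quercetin as positive controls; IC50 = concentration giving 50% inhibition.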

[8] = Antioxidant activity assessed as DPPH radical scavenging activity; format: physicochemical
Summary of the method: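 Compound dissolved in MeOH (0 to 100 µM), mixed with 0.1 mM DPPH, 150 µL final mixture, 37 °C for 5 min; absorbance at 517 nm; IC50 derived from DPPH scavenging.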

Row | Compound | pIC50 [1] | pIC50 [2] | further results
1 | Oc1cc(-c2cc3c(Br)ccc(O)c3o2)c(Br)c(O)c1O | 4.91 | 4.71 | –
2 | Oc1cc(Br)c(-c2cc3cccc(O)c3o2)cc1O | 5.15 | 4.69 | –
3 | CCOC(=O)/C=C/c1cc(O)c(O)cc1-c1cc2cccc(O)c2o1 | 5.26 | 4.58 | –
4 | CCOC(=O)/C=C/c1ccc(O)c2oc(-c3ccc(O)c(O)c3)cc12 | 5.05 | 4.77 | –
5 | CCOC(=O)/C=C/c1cc(OC)c(OC)cc1-c1cc2cccc(OC)c2o1 | < 4.00 | < 4.00 | –
6 | Oc1cc(Br)c(-c2cc3c(Br)ccc(O)c3o2)cc1O | 5.19 | 5.11 | –
7 | Oc1cc(-c2cc3cc(Br)cc(O)c3o2)cc(O)c1O | 5.52 | 4.84 | –
8 | Oc1ccc(-c2cc3cc(Br)cc(O)c3o2)cc1 | 4.53 | < 4.00 | –
9 | O=c1c(O)c(-c2ccc(O)c(O)c2)oc2cc(O)cc(O)c12 [QUERCETIN] | 5.18 | 5.22 | pIC50 [7]: 5.28; pIC50 [8]: 5.04
10 | Oc1ccc(-c2cc3c(Br)ccc(O)c3o2)cc1O | 5.19 | 4.74 | –
11 | COc1cc(Br)c(-c2cc3cccc(OC)c3o2)cc1OC | < 4.00 | < 4.00 | –

The next lines start with results.

Row | pIC50 [1] | pIC50 [2] | Compound | further results
12 | 5.07 | 4.74 | Oc1cc(-c2cc3ccccc3o2)c(Br)c(O)c1O | –
13 | 5.12 | 4.54 | Oc1ccc(-c2cc3cc(Br)cc(O)c3o2)cc1O | –
14 | 5.72 | 4.73 | Oc1ccc(-c2cc3cccc(O)c3o2)cc1O | inhibition (Saccharomyces cerevisiae [3]): Active; inhibition (Saccharomyces cerevisiae [4]): Active; pKi [5]: 5.38; pKi [6]: 4.86
15 | < 4.00 | < 4.00 | COc1ccc(-c2cc3cccc(OC)c3o2)cc1OC | –
16 | 5.70 | 4.93 | CCOC(=O)/C=C/c1cc(O)c2oc(-c3cc(O)c(O)c(O)c3)cc2c1 | inhibition (Saccharomyces cerevisiae [3]): Active; inhibition (Saccharomyces cerevisiae [4]): Active; pKi [5]: 5.50; pKi [6]: 4.93
17 | 4.62 | 4.60 | CCOC(=O)/C=C/c1cc(O)c2oc(-c3ccc(O)c(O)c3)cc2c1 | –
18 | < 4.00 | < 4.00 | COc1cc(-c2cc3cc(Br)cc(OC)c3o2)cc(OC)c1OC | –
19 | 5.09 | 4.97 | Oc1cc(-c2cc3ccccc3o2)cc(O)c1O | –
20 | 4.51 | 4.20 | Oc1ccc(/C=C/c2cc(O)cc(O)c2)cc1 [RESVERATROL] | pIC50 [7]: 4.55; pIC50 [8]: 4.42
21 | 5.11 | 4.47 | Oc1cc(Br)c(-c2cc3ccccc3o2)cc1O | –
22 | 5.04 | 4.89 | Oc1cc(-c2cc3cccc(O)c3o2)cc(O)c1O | –
